Experimental findings from ChEMBL document CHEMBL1166014, “Targeting efflux pumps-In vitro investigations with acridone derivatives and identification of a lead molecule for MDR modulation” (Bioorg Med Chem, 2010) are described below.

In assay [1] the test system is Candida albicans. Nature of the assay: Antifungal activity at Candida albicans CAI4 assessed as inhibition of fungal growth at 0.9 mg/ml after 48 hrs by spot assay. It is filed as functional, organism-based. Put shortly: (§1)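 Spot assay on YEPD-agar plates containing compound (with Congo red or calcofluor white where applicable); solvent (MeOH/DMSO 1:1) and YEPD-only control plates; CAI4 primary culture 16 h, secondary 5 h at 30 °C from 4% inoculum, diluted in 0.9% saline; 10⁵ to 10⁰ cells spotted; 30 °C 48 h, growth scored.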

Assay [2] has as its system Candida albicans. Nature of the assay: Antifungal activity at Candida albicans CAI4 assessed as inhibition of fungal growth at 1 mg/ml after 48 hrs by spot assay. It is filed as functional, organism-based. Put shortly:
as §1

Assay [3] concerns the target Multidrug resistance protein CDR1 (Candida albicans) (UniProt P43071). Nature of the assay: Modulation of CDR1-mediated rhodamine 6G accumulation in Candida albicans CAI4 assessed as inhibition of fungal growth at 800 ug/ml after 48 hrs by spot assay. Summed up:
(§2)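 Spot assay: CAI4 grown in YEPD at 30 °C (16 h primary, 5 h secondary), diluted in 0.9% saline and spotted as 10⁵–10⁰ cells on YEPD agar containing compound plus R6G; solvent (MeOH/DMSO 1:1) and YEPD-only control plates; growth scored after 48 h at 30 °C.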

The target of assay [4] is T1, Multidrug resistance protein CDR2 (Candida albicans (strain SC5314 / ATCC MYA-2876) (Yeast)) (UniProt P78595).
T1 sequence (whole entry): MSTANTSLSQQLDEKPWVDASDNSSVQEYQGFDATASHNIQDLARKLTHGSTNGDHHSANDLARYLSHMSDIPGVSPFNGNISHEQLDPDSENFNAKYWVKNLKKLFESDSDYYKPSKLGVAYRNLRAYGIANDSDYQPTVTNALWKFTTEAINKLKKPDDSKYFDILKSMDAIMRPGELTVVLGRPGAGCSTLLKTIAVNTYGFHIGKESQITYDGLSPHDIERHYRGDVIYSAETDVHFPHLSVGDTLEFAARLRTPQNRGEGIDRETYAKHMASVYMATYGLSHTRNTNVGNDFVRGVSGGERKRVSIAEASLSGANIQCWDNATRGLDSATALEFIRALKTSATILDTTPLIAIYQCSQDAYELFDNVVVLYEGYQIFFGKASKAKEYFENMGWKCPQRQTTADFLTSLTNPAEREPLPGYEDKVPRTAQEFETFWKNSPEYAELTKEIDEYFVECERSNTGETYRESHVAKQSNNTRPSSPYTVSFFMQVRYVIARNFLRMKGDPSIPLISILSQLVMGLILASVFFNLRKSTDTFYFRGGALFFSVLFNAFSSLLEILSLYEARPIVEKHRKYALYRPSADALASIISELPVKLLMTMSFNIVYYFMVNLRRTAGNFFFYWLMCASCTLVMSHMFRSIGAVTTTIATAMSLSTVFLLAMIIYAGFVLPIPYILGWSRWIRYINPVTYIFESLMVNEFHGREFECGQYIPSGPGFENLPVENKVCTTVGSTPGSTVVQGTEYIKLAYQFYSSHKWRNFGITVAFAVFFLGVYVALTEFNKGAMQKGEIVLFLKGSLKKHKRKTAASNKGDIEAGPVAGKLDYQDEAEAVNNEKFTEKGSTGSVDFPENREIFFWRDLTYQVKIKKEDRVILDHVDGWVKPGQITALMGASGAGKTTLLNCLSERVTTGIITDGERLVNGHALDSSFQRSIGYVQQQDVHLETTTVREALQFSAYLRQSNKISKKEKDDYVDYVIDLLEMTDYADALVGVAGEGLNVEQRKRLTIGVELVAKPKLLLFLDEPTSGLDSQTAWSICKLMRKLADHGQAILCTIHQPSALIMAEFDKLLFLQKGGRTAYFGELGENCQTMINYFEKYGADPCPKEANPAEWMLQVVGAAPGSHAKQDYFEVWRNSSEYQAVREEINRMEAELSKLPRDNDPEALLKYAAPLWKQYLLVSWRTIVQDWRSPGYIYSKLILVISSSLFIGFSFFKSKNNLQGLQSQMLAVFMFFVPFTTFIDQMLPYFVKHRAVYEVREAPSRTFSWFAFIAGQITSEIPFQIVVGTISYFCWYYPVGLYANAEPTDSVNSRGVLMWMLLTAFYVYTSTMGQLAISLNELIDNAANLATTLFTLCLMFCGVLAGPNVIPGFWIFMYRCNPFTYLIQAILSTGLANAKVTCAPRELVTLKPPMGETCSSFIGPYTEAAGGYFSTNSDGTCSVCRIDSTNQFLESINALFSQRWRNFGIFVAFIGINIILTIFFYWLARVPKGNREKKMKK
The assay is described as follows: Modulation of CDR2-mediated rhodamine 6G accumulation in Candida albicans CAI4 assessed as inhibition of fungal growth at 800 ug/ml after 48 hrs by spot assay. Put shortly:
as §2

In assay [5] the target is T1, Multidrug resistance protein CDR2 (Candida albicans (strain SC5314 / ATCC MYA-2876) (Yeast)). The assay is described as follows: Modulation of CDR2-mediated rhodamine 6G accumulation in Candida albicans CAI4 assessed as increase in R6G influx at 800 ug/ml after 180 mins by spectrofluorimetry. Put shortly: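 C. albicans CAI4 secondary culture (YEPD, 30 °C, ~5 h) washed in PBS, 2% suspension in PBS with 2 mM 2-deoxyglucose rocked 2 h; compound added at 800 µg/ml (MeOH/DMSO 1:1 solvent control), then R6G; aliquots over 0–180 min centrifuged, R6G left in supernatant measured as OD527.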

Assay [6] is described as follows: Binding affinity to P-gp at 5 uM after 30 mins by spectrophotometry. Summed up:
(§3)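 P-gp vesicles from DC-3F/ADX MDR cells; basal MgATP hydrolysis measured by PK/LDH-coupled NADH oxidation (PEP, NADH), with non-specific ATPase inhibitor; vesicles 5 min at 37 °C, compound added (final 0.05, 0.5, 5 µM) 5 min, MgATP then 20 min at 37 °C; A340 read twice 20 min apart; triplicate; verapamil, vinblastine, progesterone references.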

Assay [7] is described as follows: Binding affinity to P-gp at 0.5 uM after 30 mins by spectrophotometry. Put shortly:
as §3

Assay [8] can be described thus: Binding affinity to P-gp at 0.05 uM after 30 mins by spectrophotometry. Summed up: as §3
Assay [9] can be described thus: Binding affinity to P-gp assessed as increase in basal protein activity at 0.5 uM after 30 mins by spectrophotometry. Put shortly: as §3
Assay [10] is described as follows: Binding affinity to Mg2+ at 100 uM in HEPES buffer of pH 7.2 by spectrophotometry. Put shortly: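 Compound at 10^-4 M in 10^-2 M HEPES pH 7.2 titrated with Mg²⁺ (0–0.5 × 10^-4 M); absorbance changes at 270–310, 390–415 and 320–340 nm monitored; binding constant by Benesi–Hildebrand equation.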
Assay [11] relates to Candida albicans. The assay is described as follows: Antifungal activity at Candida albicans CAI4 assessed as reduction in colony formation at 0.9 mg/ml after 48 hrs by spot assay. It is filed as functional, organism-based. Summed up: as §1

Molecules are shown by their SMILES. The source made the active and inactive calls. The calls are words filed in the database; no cut-off is given here.

Chain of Multidrug resistance protein CDR1 (Candida albicans) (P43071 whole entry, looked up): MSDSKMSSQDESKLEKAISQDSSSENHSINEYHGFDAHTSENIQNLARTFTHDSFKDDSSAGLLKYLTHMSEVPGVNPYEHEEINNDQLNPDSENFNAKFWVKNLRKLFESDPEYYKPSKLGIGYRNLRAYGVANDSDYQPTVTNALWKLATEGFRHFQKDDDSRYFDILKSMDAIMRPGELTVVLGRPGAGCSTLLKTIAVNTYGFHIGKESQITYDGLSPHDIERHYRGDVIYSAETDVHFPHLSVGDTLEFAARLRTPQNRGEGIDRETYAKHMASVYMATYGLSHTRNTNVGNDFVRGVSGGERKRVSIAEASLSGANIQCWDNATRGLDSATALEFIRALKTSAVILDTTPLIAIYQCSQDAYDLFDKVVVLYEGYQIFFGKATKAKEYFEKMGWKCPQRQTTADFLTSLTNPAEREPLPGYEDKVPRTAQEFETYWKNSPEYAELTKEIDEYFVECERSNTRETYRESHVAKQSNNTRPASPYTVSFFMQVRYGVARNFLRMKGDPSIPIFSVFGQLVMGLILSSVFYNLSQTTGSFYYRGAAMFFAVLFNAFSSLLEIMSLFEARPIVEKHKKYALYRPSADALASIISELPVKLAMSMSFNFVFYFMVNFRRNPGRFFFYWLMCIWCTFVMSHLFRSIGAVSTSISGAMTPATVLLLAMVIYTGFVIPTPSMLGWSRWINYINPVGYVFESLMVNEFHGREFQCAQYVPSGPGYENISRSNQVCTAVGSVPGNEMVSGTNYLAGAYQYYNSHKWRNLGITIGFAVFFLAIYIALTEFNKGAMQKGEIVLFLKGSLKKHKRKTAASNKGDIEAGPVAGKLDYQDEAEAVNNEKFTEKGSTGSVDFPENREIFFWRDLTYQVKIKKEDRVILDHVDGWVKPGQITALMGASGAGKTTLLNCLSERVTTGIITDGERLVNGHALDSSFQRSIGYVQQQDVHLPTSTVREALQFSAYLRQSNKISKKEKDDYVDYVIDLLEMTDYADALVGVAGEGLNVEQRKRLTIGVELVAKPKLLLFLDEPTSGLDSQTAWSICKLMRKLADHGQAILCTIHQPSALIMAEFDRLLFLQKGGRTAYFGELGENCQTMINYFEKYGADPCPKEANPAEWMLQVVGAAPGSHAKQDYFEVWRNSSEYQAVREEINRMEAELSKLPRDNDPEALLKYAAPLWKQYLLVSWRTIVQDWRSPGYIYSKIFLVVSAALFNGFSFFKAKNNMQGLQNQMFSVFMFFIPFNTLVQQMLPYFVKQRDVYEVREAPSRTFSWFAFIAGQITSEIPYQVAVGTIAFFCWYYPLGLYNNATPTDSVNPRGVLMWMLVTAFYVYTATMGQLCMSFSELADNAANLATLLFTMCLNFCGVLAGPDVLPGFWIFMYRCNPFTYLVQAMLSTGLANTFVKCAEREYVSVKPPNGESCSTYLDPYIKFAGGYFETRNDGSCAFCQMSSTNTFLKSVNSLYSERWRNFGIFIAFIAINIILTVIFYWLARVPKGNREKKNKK

For `O=C(O)c1cccc2c(=O)c3ccccc3n(CC(O)CN3CCCC3)c12` (stereo unspecified), the inhibition result with Candida albicans [1] and in the assay on Candida albicans [2] was “inactive” throughout. The inhibition result (in assay [3]; in assay [4]; in assay [5]; in the assay on Candida albicans [11]) was “Active” each time. The RBA was 2 in [6], 1.85 in assay [7] and 1.6 in assay [8]. The Activity in assay [9] stood at 85%. The molecule also displayed a Ka in assay [10] of 1.5 ×10⁵ /M.
